Measured values: the RNAGym collection of RNA variant scans (doi:10.1002/anie.201605470)

B1: Osa-1-4 twister ribozyme (parent)
chain: CCGCCUAACACUGCCAAUGCCGGUCCCAAGCCCGGAUAAAAGUGGAGGGGGCGG

Variants of: B1
Experiment: self-cleavage, relative activity (ratio to wild type); higher = more cleavage; co-transcriptional
In short: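 In vitro transcription at 37 °C for 2 h allowed the twister ribozyme to cleave itself as it was made. Its 54-nucleotide Oryza sativa template had been synthesised with 97 % wild-type base and 1 % of each other base at the 48 positions downstream of the cleavage site. A template-switching oligonucleotide was used for reverse transcription, followed by PCR amplification and deep sequencing. Whether reads carried upstream sequence set the cleavage status, and relative activity is the fraction cleaved normalised to wild type.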

Row | Variant | self-cleavage
1 | CCGCCUAACACUGCCAAUGCCGGGCCCAAGCCCGGAUAAAAGUGGCGGGGGCGG [A46C U24G] | 0.01
2 | CCGCCUAACACUGCCAAUGCCGGACCCAAGCCCGGAUAAAAGUGGCGGGGGCGG [A46C U24A] | 0.02
3 | CCGCCUAACACUGCCAAUGCCGGCCCCAAGCCCGGAUAAAAGUGGCGGGGGCGG [A46C U24C] | 0.04
4 | CCGCCUAACACUGCCAAUGCCGGUCCCAAGUCCGGAUAAAAGUGGCGGGGGCGG [A46C C31U] | 0.04
5 | CCGCCUAACACUGCCAAUGCCGGUCCCAAGGCCGGAUAAAAGUGGCGGGGGCGG [A46C C31G] | 0.02
6 | CCGCCUAACACUGCCAAUGCCGGUCCCAAGACCGGAUAAAAGUGGCGGGGGCGG [A46C C31A] | 0.01
7 | CCGCCUAACACUGCCAAAGCCGGUCCCAAGCCCGGAUAAAAGUGGCGGGGGCGG [A46C U18A] | 0.06
8 | CCGCCUAACACUGCCAACGCCGGUCCCAAGCCCGGAUAAAAGUGGCGGGGGCGG [A46C U18C] | 0.06
9 | CCGCCUAACACUGCCAAGGCCGGUCCCAAGCCCGGAUAAAAGUGGCGGGGGCGG [A46C U18G] | 0.14
10 | CCGCCUAACACUGCCAAUGCCGGUCCCAAGCCCGGAUAAAAGUGGCGGGGGCAG [A46C G53A] | 0.07
11 | CCGCCUAACACUGCCAAUGCCGGUCCCAAGCCCGGAUAAAAGUGGCGGGGGCCG [A46C G53C] | 0.04
12 | CCGCCUAACACUGCCAAUGCCGGUCCCAAGCCCGGAUAAAAGUGGCGGGGGCUG [A46C G53U] | 0.08
13 | CCGCCUAACACUUCCAAUGCCGGUCCCAAGCCCGGAUAAAAGUGGCGGGGGCGG [A46C G13U] | 0.01
14 | CCGCCUAACACUACCAAUGCCGGUCCCAAGCCCGGAUAAAAGUGGCGGGGGCGG [A46C G13A] | 0.02
15 | CCGCCUAACACUCCCAAUGCCGGUCCCAAGCCCGGAUAAAAGUGGCGGGGGCGG [A46C G13C] | 0.01
16 | CCGCCUAACACUGCCAAUGCCGGUCCCAAGCGCGGAUAAAAGUGGCGGGGGCGG [A46C C32G] | 0.03
17 | CCGCCUAACACUGCCAAUGCCGGUCCCAAGCACGGAUAAAAGUGGCGGGGGCGG [A46C C32A] | 0.03
18 | CCGCCUAACACUGCCAAUGCCGGUCCCAAGCUCGGAUAAAAGUGGCGGGGGCGG [A46C C32U] | 0.04
19 | CCGCCUAACACUGCCAAUGCCGGUCCCAAGCCCGGAUAAAAAUGGCGGGGGCGG [A46C G42A] | 0.04
20 | CCGCCUAACACUGCCAAUGCCGGUCCCAAGCCCGGAUAAAAUUGGCGGGGGCGG [A46C G42U] | 0.02
21 | CCGCCUAACACUGCCAAUGCCGGUCCCAAGCCCGGAUAAAACUGGCGGGGGCGG [A46C G42C] | 0.04
22 | CCGCCUUACACUGCCAAUGCCGGUCCCAAGCCCGGAUAAAAGUGGGGGGGGCGG [A46G A7U] | 0.01
23 | CCGCCUCACACUGCCAAUGCCGGUCCCAAGCCCGGAUAAAAGUGGGGGGGGCGG [A46G A7C] | 0.02
24 | CCGCCUGACACUGCCAAUGCCGGUCCCAAGCCCGGAUAAAAGUGGGGGGGGCGG [A46G A7G] | 0.05

Row | Variant | self-cleavage
25 | CCGCCUAACACUGCCAAUGCCGGUCCCAAGCCCGAAUAAAAGUGGCGGGGGCGG [A46C G35A] | 0.06
26 | CCGCCUAACACUGCCAAUGCCGGUCCCAAGCCCGCAUAAAAGUGGCGGGGGCGG [A46C G35C] | 0.04
27 | CCGCCUAACACUGCCAAUGCCGGUCCCAAGCCCGUAUAAAAGUGGCGGGGGCGG [A46C G35U] | 0.05
28 | CCGCCUAACACUGCCAAUGCCCGUCCCAAGCCCGGAUAAAAGUGGCGGGGGCGG [A46C G22C] | 0.03
29 | CCGCCUAACACUGCCAAUGCCUGUCCCAAGCCCGGAUAAAAGUGGCGGGGGCGG [A46C G22U] | 0.04
30 | CCGCCUAACACUGCCAAUGCCAGUCCCAAGCCCGGAUAAAAGUGGCGGGGGCGG [A46C G22A] | 0.06
31 | CCGCCUAACACUGCCAAUGCCGGUCCCAAGCCCGGAUAAAAGUAGCGGGGGCGG [A46C G44A] | 0.05
32 | CCGCCUAACACUGCCAAUGCCGGUCCCAAGCCCGGAUAAAAGUUGCGGGGGCGG [A46C G44U] | 0.06
33 | CCGCCUAACACUGCCAAUGCCGGUCCCAAGCCCGGAUAAAAGUCGCGGGGGCGG [A46C G44C] | 0.06
34 | CCGCCUAACACUGCCAAUGCCGGUCCCAAGCCCGGAUAAAAGCGGCGGGGGCGG [A46C U43C] | 0.05
35 | CCGCCUAACACUGCCAAUGCCGGUCCCAAGCCCGGAUAAAAGAGGCGGGGGCGG [A46C U43A] | 0.06
36 | CCGCCUAACACUGCCAAUGCCGGUCCCAAGCCCGGAUAAAAGGGGCGGGGGCGG [A46C U43G] | 0.05
37 | CCGCCUAACACUGCCAAUGCCGGUCGCAAGCCCGGAUAAAAGUGGCGGGGGCGG [A46C C26G] | 0.02
38 | CCGCCUAACACUGCCAAUGCCGGUCUCAAGCCCGGAUAAAAGUGGCGGGGGCGG [A46C C26U] | 0.05
39 | CCGCCUAACACUGCCAAUGCCGGUCACAAGCCCGGAUAAAAGUGGCGGGGGCGG [A46C C26A] | 0.02
40 | CCGCCUAACACUGCCAAUGCCGGUCCCAAGCCCGGAUAAAAGUGGGGGGGGCGG [A46G] | 0.08
41 | CCGCCUAACACUGCCAAUGCCGGUCCCAAGCCCGGACAAAAGUGGCGGGGGCGG [A46C U37C] | 0.07
42 | CCGCCUAACACUGCCAAUGCCGGUCCCAAGCCCGGAGAAAAGUGGCGGGGGCGG [A46C U37G] | 0.09
43 | CCGCCUAACACUGCCAAUGCCGGUCCCAAGCCCGGAAAAAAGUGGCGGGGGCGG [A46C U37A] | 0.05
44 | CCGCCUAACACUGCCAAUUCCGGUCCCAAGCCCGGAUAAAAGUGGCGGGGGCGG [A46C G19U] | 0.04
45 | CCGCCUAACACUGCCAAUACCGGUCCCAAGCCCGGAUAAAAGUGGCGGGGGCGG [A46C G19A] | 0.05
46 | CCGCCUAACACUGCCAAUCCCGGUCCCAAGCCCGGAUAAAAGUGGCGGGGGCGG [A46C G19C] | 0.02
47 | CCGCCUAAAACUGCCAAUGCCGGUCCCAAGCCCGGAUAAAAGUGGGGGGGGCGG [A46G C9A] | 0.03
48 | CCGCCUAAGACUGCCAAUGCCGGUCCCAAGCCCGGAUAAAAGUGGGGGGGGCGG [A46G C9G] | 0.07
